# Test system: Mycobacterium tuberculosis
# Experiment: Antitubercular activity against Mycobacterium bovis BCG after 7 days by alamar blue assay
# Assay type: functional
# Conditions: variant bovis BCG, 168 h
# How it was run: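 Frozen BCG stock thawed, lightly sonicated, diluted in Dubos broth/OADC to 4 × 10^4 bacteria/well; compounds at varied concentrations in PBS/2.5-5% DMSO, 37 °C for 7 days, then Alamar Blue 24 h. Ethambutol control; triplicate.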
row,SMILES,MIC [µg/mL]
1,Cc1ccc(S(=O)(=O)C2=C(S(=O)(=O)c3ccc(C)cc3)C(=O)c3ncccc3C2=O)cc1,6.3
2,O=C1C(Cl)=C(NCCBr)C(=O)c2ncccc21,6.3
3,O=C1C(NCCCl)=C(Cl)C(=O)c2ncccc21,6.3
4,O=C1C(Cl)=C(NCCCl)C(=O)c2ncccc21,12.5
5,Cc1ccc2c(n1)C(=O)C(Cl)=C(NCCBr)C2=O,12.5
6,Cc1ccc2c(n1)C(=O)C(NCCBr)=C(Cl)C2=O,12.5
7,CNC1=C(SC)C(=O)c2cccnc2C1=O,> 50
8,CNC1=C(Sc2ccccc2)C(=O)c2ncccc2C1=O,12.5
9,CNC1=C(Sc2ccccc2)C(=O)c2cccnc2C1=O,12.5
10,CNC1=C([S+](C)[O-])C(=O)c2ncccc2C1=O (stereo unspecified),25
11,Cc1ccc2c(n1)C(=O)C(Cl)=C(Cl)C2=O,6.3
12,O=C1c2cccnc2C(=O)C2SCCNC12 (stereo unspecified),6.3
13,O=C1C2=C(NCCS2)C(=O)c2ncccc21,6.3
14,C[S+]([O-])C1=C(N)C(=O)c2cccnc2C1=O (stereo unspecified),1.56
15,CNC1=C(Cl)C(=O)c2cccnc2C1=O,12.5
16,CSC1=C(N)C(=O)c2cccnc2C1=O,6.3
17,CNC1=C(SC)C(=O)c2ncccc2C1=O,12.5
18,CSC1=C(SC)C(=O)c2ncccc2C1=O,6.3
19,O=C1C(NCCBr)=C(Cl)C(=O)c2ncccc21,3.13
20,O=C1C(NC(c2ccccc2)c2ccccc2)=C(Cl)C(=O)c2ncccc21,6.3
21,CNC1=C(Cl)C(=O)c2ncccc2C1=O,12.5
22,CNC1=C([S+](C)[O-])C(=O)c2cccnc2C1=O (stereo unspecified),> 50
23,CS(=O)(=O)C1=C(N)C(=O)c2cccnc2C1=O,25
24,Cc1ccc(S(=O)(=O)C2=C(Cl)C(=O)c3ncccc3C2=O)cc1,> 50
25,O=C1C(Sc2ccccc2)=C(Sc2ccccc2)C(=O)c2ncccc21,> 50
26,Oc1c(Sc2ccccc2)c(Sc2ccccc2)c(O)c2ncccc12,25

# Source: ChEMBL document CHEMBL1157933, “The anti-cancer, anti-inflammatory and tuberculostatic activities of a series of 6,7-substituted-5,8-quinolinequinones” (Bioorg Med Chem, 2010)
